Measurements reported in ChEMBL document CHEMBL3616444, “Design, synthesis and pharmacological evaluation of pyrimidobenzothiazole-3-carboxylate derivatives as selective L-type calcium channel blockers” (Bioorg Med Chem, 2015).

Key:
[1] = target: Myosin light chain kinase, smooth muscle (Homo sapiens, UniProt Q15746); experiment: Inhibition of MLCK (unknown origin) incubated for 15 mins using [gamma-32P]-ATP by scintillation counting method
Outline: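 Active MLCK thawed on ice with kinase assay and dilution buffers and substrate; reaction with γ-32P-ATP incubated 15 min at 30 °C in a water bath, spotted on phosphocellulose P81 paper, washed three times ~10 min in 1% phosphoric acid. Radioactivity by scintillation counting, blank-corrected cpm converted to specific activity (nmol/min/mg); IC50 from log plots, at least five determinations per concentration.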

[2] = Inhibition of porcine kidney ACE assessed as reduction in hippuryl-histidyl-leucine hydrolysis to hippuric acid release incubated for 30 mins high-throughput colorimetric method; parameters: species or system Sus scrofa
Outline: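 Porcine kidney ACE in 1 M sodium borate buffer pH 8.2 with 0.3 M NaCl and 5 mM HHL substrate (stock); 37 °C for 30 min, stopped with 1 M HCl. Released hippuric acid complexed with pyridine and benzene sulfonyl chloride, cooled on ice, yellow colour read at 410 nm; IC50 from log plots, at least five determinations per concentration.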

Rattus norvegicus [3] = experiment: Antihypertensive activity in Norwegian albino rat model of DOCA-salt-induced hypertension assessed as inhibition of systolic blood pressure at 10 mg/kg, po after 1 hr by non-invasive tail cuff method relative to control; format: functional
Outline: (§1)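 DOCA-salt hypertensive rats; systolic pressure by tail cuff after 10 mg/kg, recorded hourly from 0 to 10 h; percent inhibition computed. Data as mean ± SEM, repeated-measures ANOVA.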

Rattus norvegicus [4] = experiment: Antihypertensive activity in Norwegian albino rat model of DOCA-salt-induced hypertension assessed as inhibition of systolic blood pressure at 10 mg/kg, po after 2 hrs by non-invasive tail cuff method relative to control; format: functional; outline: as §1
Rattus norvegicus [5] = experiment: Antihypertensive activity in Norwegian albino rat model of DOCA-salt-induced hypertension assessed as inhibition of systolic blood pressure at 10 mg/kg, po after 3 hrs by non-invasive tail cuff method relative to control; format: functional; outline: as §1
Rattus norvegicus [6] = experiment: Antihypertensive activity in Norwegian albino rat model of DOCA-salt-induced hypertension assessed as inhibition of systolic blood pressure at 10 mg/kg, po after 4 hrs by non-invasive tail cuff method relative to control; format: functional; outline: as §1
Rattus norvegicus [7] = experiment: Antihypertensive activity in Norwegian albino rat model of DOCA-salt-induced hypertension assessed as inhibition of systolic blood pressure at 10 mg/kg, po after 5 hrs by non-invasive tail cuff method relative to control; format: functional; outline: as §1
Rattus norvegicus [8] = experiment: Antihypertensive activity in Norwegian albino rat model of DOCA-salt-induced hypertension assessed as inhibition of systolic blood pressure at 10 mg/kg, po after 6 hrs by non-invasive tail cuff method relative to control; format: functional; outline: as §1
Rattus norvegicus [9] = experiment: Antihypertensive activity in Norwegian albino rat model of DOCA-salt-induced hypertension assessed as inhibition of systolic blood pressure at 10 mg/kg, po after 7 hrs by non-invasive tail cuff method relative to control; format: functional; outline: as §1
Rattus norvegicus [10] = experiment: Antihypertensive activity in Norwegian albino rat model of DOCA-salt-induced hypertension assessed as inhibition of systolic blood pressure at 10 mg/kg, po after 8 hrs by non-invasive tail cuff method relative to control; format: functional; outline: as §1
Rattus norvegicus [11] = experiment: Antihypertensive activity in Norwegian albino rat model of DOCA-salt-induced hypertension assessed as inhibition of systolic blood pressure at 10 mg/kg, po after 9 hrs by non-invasive tail cuff method relative to control; format: functional; outline: as §1
Rattus norvegicus [12] = experiment: Antihypertensive activity in Norwegian albino rat model of DOCA-salt-induced hypertension assessed as inhibition of systolic blood pressure at 10 mg/kg, po after 10 hrs by non-invasive tail cuff method relative to control; format: functional; outline: as §1
Rattus norvegicus [13] = experiment: Gastrointestinal toxicity in Norwegian rat assessed as ulcerative index at 50 mg/kg, po after 17 hrs; format: organism-based; settings: in vivo

Sequence of Myosin light chain kinase, smooth muscle (Q15746 whole entry): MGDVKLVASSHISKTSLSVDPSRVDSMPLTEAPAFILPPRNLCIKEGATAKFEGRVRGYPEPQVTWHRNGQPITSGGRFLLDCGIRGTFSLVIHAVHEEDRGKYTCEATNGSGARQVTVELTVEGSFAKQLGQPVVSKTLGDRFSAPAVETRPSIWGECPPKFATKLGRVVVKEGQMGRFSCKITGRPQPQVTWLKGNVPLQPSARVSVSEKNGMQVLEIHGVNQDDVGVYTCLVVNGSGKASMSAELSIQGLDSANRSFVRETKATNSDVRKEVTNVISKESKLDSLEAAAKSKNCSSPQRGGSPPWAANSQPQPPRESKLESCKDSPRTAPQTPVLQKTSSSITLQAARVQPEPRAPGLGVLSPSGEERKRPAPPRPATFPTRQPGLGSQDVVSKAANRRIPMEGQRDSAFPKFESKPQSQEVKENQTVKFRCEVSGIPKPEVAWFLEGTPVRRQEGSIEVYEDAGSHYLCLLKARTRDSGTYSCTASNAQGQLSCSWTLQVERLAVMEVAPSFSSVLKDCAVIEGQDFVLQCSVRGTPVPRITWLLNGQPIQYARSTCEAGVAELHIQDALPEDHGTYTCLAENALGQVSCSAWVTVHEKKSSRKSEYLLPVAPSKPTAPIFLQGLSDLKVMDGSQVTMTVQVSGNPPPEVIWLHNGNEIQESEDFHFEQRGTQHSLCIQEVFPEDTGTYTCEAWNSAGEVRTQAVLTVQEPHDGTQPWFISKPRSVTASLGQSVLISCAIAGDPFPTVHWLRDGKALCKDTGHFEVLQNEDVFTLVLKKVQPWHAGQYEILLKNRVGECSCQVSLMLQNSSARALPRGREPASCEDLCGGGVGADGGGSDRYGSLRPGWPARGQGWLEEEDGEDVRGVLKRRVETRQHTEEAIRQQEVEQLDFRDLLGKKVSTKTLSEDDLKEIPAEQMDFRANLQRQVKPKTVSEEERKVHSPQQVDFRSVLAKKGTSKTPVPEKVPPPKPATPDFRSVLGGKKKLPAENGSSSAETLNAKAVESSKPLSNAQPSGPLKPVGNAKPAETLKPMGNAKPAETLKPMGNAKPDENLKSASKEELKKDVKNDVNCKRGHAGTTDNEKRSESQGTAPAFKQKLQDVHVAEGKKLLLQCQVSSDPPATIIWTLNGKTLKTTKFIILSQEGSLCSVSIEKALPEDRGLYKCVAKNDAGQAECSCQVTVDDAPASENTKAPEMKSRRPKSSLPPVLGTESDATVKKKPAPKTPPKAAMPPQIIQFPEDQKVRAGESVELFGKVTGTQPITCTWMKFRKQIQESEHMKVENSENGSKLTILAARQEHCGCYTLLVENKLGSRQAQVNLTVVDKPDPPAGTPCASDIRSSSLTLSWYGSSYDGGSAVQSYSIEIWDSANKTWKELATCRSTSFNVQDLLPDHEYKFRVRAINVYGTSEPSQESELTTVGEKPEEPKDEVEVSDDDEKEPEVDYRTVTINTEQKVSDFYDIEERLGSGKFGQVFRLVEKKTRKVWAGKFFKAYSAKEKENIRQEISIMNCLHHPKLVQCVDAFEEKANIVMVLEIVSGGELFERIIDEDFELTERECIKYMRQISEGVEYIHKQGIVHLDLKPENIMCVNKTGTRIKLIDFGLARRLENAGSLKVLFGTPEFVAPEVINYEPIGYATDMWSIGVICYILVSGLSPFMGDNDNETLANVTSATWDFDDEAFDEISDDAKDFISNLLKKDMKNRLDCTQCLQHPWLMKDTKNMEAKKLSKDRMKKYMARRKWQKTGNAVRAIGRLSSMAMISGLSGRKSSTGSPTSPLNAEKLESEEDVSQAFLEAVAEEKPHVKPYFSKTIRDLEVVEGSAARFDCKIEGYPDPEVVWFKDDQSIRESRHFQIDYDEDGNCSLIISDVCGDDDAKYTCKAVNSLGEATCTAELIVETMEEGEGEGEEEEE

Compound | IC50 ([1]; read-out: IC50) | IC50 [2] | inhibition in vivo at 10 mg/kg (Rattus norvegicus [3]) | inhibition in vivo at 10 mg/kg (Rattus norvegicus [4]) | inhibition in vivo at 10 mg/kg (Rattus norvegicus [5]) | inhibition in vivo at 10 mg/kg (Rattus norvegicus [6]) | inhibition in vivo at 10 mg/kg (Rattus norvegicus [7]) | inhibition in vivo at 10 mg/kg (Rattus norvegicus [8]) | inhibition in vivo at 10 mg/kg (Rattus norvegicus [9]) | inhibition in vivo at 10 mg/kg (Rattus norvegicus [10]) | inhibition in vivo at 10 mg/kg (Rattus norvegicus [11]) | inhibition in vivo at 10 mg/kg (Rattus norvegicus [12]) | IC50 ([1]; read-out: pIC50 (converted)) | UI (Rattus norvegicus [13])
Cc1cc(C)nc(Nc2nc3ccccc3s2)n1 | > 100 µM | > 100 µM | 0.44% | 0% | 0.44% | 1.33% | 5.33% | 7.11% | 8.44% | 8.44% | 8.89% | 8.89% | – | –
CC(=O)c1c(C)nc(Nc2nc3ccccc3s2)nc1C | > 100 µM | > 100 µM | 0.88% | 0.44% | 0.88% | 2.21% | 5.31% | 7.08% | 7.52% | 7.52% | 7.96% | 8.41% | – | –
CCOC(=O)C1=C(C)NC(OC)N(CC(=O)c2ccc(OC)cc2)C1c1ccc(Cl)cc1 (configuration not stated) | 18.2 µM | > 100 µM | – | – | – | – | – | – | – | – | – | – | 5490 µM | –
COC(=O)C1=C(C)N=C2Sc3ccccc3N2C1c1ccccc1Cl (configuration not stated) | 9.8 µM | > 100 µM | 1.77% | 2.65% | 14.6% | 18.1% | 22.6% | 24.8% | 27% | 28.8% | 31.4% | 33.6% | 10200 µM | –
COC(=O)C1=C(C)N=C2Sc3ccccc3N2C1c1ccccc1O (configuration not stated) | 4.3 µM | > 100 µM | 3.57% | 8.48% | 19.6% | 24.1% | 26.3% | 33% | 36.6% | 42% | 43.8% | 46.4% | 23300 µM | –
COC(=O)C1=C(C)N=C2Sc3ccccc3N2C1c1ccc(O)cc1 (configuration not stated) | 4.21 µM | > 100 µM | 3.51% | 7.89% | 19.7% | 25.4% | 29.4% | 34.2% | 38.2% | 39.5% | 40.8% | 42.1% | 23800 µM | –
COC(=O)C1=C(C)N=C2Sc3ccccc3N2C1c1ccc(N(C)C)cc1 (configuration not stated) | 4.37 µM | > 100 µM | 1.77% | 2.65% | 14.6% | 18.1% | 22.6% | 24.8% | 27% | 28.8% | 31.4% | 33.6% | 22900 µM | –
CCOC(=O)C1=C(C)N=C2Sc3ccccc3N2C1c1ccccc1Cl (configuration not stated) | 10.8 µM | > 100 µM | 1.77% | 2.65% | 14.6% | 18.1% | 22.6% | 24.8% | 27% | 28.8% | 31.4% | 33.6% | 9260 µM | –
CCc1nc(Nc2nc3ccccc3s2)nc(C)c1C(C)=O | > 100 µM | > 100 µM | 0.44% | 0% | 0.44% | 1.33% | 6.22% | 7.56% | 8% | 8% | 8.44% | 8.89% | – | –
CCOC(=O)C1=C(C)NC(OC)N(CC(=O)c2ccc(Cl)cc2)C1c1ccc(Cl)cc1 (configuration not stated) | 41.3 µM | > 100 µM | – | – | – | – | – | – | – | – | – | – | 2420 µM | –
CCOC(=O)C1=C(C)NC(OC)N(CC(=O)c2ccc(Cl)cc2)C1c1ccc(O)cc1 (configuration not stated) | 15.2 µM | > 100 µM | – | – | – | – | – | – | – | – | – | – | 6580 µM | –
CCOC(=O)C1=C(C)NC(OC)N(CC(=O)c2ccc(OC)cc2)C1c1ccc(O)cc1 (configuration not stated) | 9.8 µM | > 100 µM | – | – | – | – | – | – | – | – | – | – | 10.2 µM | –
CCOC(=O)C1=C(C)NC(OC)N(CC(=O)c2ccc(OC)cc2)C1c1ccc(OC)cc1 (configuration not stated) | 4.1 µM | > 100 µM | – | – | – | – | – | – | – | – | – | – | 24.4 µM | –
CCOC(=O)C1=C(C)NC(OC)N(CC(=O)c2ccccc2)C1c1ccc(Cl)cc1 (configuration not stated) | 31.3 µM | > 100 µM | – | – | – | – | – | – | – | – | – | – | 3190 µM | –
CCOC(=O)C1=C(C)NC(OC)N(CC(=O)c2ccccc2)C1c1ccc(C)cc1 (configuration not stated) | 19.2 µM | > 100 µM | – | – | – | – | – | – | – | – | – | – | 5210 µM | –
CCOC(=O)C1=C(C)NC(OC)N(CC(=O)c2ccc(OC)cc2)C1c1ccc(C)cc1 (configuration not stated) | 5.1 µM | > 100 µM | – | – | – | – | – | – | – | – | – | – | 19.6 µM | –
CCOC(=O)C1=C(C)NC(OC)N(CC(=O)c2ccc(Cl)cc2)C1c1ccc(OC)cc1 (configuration not stated) | 30.3 µM | > 100 µM | – | – | – | – | – | – | – | – | – | – | 3300 µM | –
CCOC(=O)C1=C(C)NC(OC)N(CC(=O)c2ccc(Cl)cc2)C1c1ccc(C)cc1 (configuration not stated) | 29.2 µM | > 100 µM | – | – | – | – | – | – | – | – | – | – | 3420 µM | –
CCOC(=O)C1=C(C)NC(OC)N(CC(=O)c2ccccc2)C1c1ccccc1 (configuration not stated) | 23.3 µM | > 100 µM | – | – | – | – | – | – | – | – | – | – | 4290 µM | –
CCOC(=O)C1=C(C)NC(OC)N(CC(=O)c2ccc(Cl)cc2)C1c1ccccc1 (configuration not stated) | 33.3 µM | > 100 µM | – | – | – | – | – | – | – | – | – | – | 3000 µM | –
CCOC(=O)C1=C(C)NC(OC)N(CC(=O)c2ccccc2)C1c1ccc(OC)cc1 (configuration not stated) | 7.4 µM | > 100 µM | – | – | – | – | – | – | – | – | – | – | 13.5 µM | –
CCOC(=O)C1=C(C)NC(OC)N(CC(=O)c2ccc(OC)cc2)C1c1ccccc1 (configuration not stated) | 13.3 µM | > 100 µM | – | – | – | – | – | – | – | – | – | – | 7.52 µM | –
CCOC(=O)C1=C(C)NC(OC)N(CC(=O)c2ccccc2)C1c1ccc(O)cc1 (configuration not stated) | 10.2 µM | > 100 µM | – | – | – | – | – | – | – | – | – | – | 9.8 µM | –
CC(C)Cc1ccc(C(C)C(=O)O)cc1 (configuration not stated) [IBUPROFEN] | – | – | – | – | – | – | – | – | – | – | – | – | – | 1.97
